Measured values reported in ChEMBL document CHEMBL4024790 (J Med Chem, 2018).
Calls of active or inactive are those of the source. The calls are words filed in the database; no cut-off is given here.

How the values were obtained:
[1] = Apparent intrinsic clearance in human liver microsomes; type: ADME, microsome; settings: read-out: CLH(app)
Canis familiaris = organism: Canis familiaris; assay: Toxicity in dog assessed as effect on CNS up to 1 month by microscopic method; design: species or system Canis lupus familiaris; settings: in vivo
Rattus norvegicus = assay: Reversal of ketamine-induced working memory deficit in Long Evans rat at 1 mg/kg, sc by radial arm maze assay; type: functional, organism-based
In short: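 Rats trained in a radial arm maze working-memory task, with deficit induced by ketamine. Compound dosed sc; errors compared with vehicle + ketamine. N = 20–23 per group, Hochberg test. Cbu at the tested doses estimated from satellite pharmacokinetic animals.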

Mus musculus = organism: Mus musculus; assay: Increase in cGMP level in CD-1 mouse brain striatum assessed per nM of unbound brain concentration by immunoassay; type: functional
In short: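 CD-1 mice given compound; brains fixed by focused microwave irradiation, and cortex, striatum and hippocampus dissected and homogenized in 0.5 N HCl, then centrifuged. cGMP in the supernatant measured by enzyme immunoassay. Unbound brain concentration taken from satellite animals. Dose-response and time-course data combined, and a linear Cbu–cGMP model fitted. The Cbu E50 is the projected Cbu giving a 50% rise in cGMP. Statistics by one-way ANOVA with Fisher's PLSD, p<0.05.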

Cytochrome P450 2C19 = Cytochrome P450 2C19 (Homo sapiens, UniProt P33261); assay: Time-dependant inhibition of recombinant human CYP2C19; type: ADME; settings: recombinant enzyme
Sequence of Cytochrome P450 2C19 (P33261 whole entry): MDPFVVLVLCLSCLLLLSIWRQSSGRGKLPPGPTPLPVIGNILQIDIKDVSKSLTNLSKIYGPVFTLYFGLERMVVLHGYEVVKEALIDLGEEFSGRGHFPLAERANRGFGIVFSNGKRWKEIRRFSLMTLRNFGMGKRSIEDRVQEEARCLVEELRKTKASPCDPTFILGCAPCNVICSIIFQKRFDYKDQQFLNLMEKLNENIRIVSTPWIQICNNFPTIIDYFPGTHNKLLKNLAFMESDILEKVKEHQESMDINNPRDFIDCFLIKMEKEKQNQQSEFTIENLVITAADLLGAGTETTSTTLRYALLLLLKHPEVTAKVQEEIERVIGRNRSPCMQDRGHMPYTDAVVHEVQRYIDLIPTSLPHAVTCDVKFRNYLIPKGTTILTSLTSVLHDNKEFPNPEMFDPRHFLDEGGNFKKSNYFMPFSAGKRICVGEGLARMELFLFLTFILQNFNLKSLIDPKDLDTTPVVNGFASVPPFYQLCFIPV

Cytochrome P450 2D6 = Cytochrome P450 2D6 (Homo sapiens, UniProt P10635); assay: Time-dependant inhibition of recombinant human CYP2D6; type: ADME; settings: recombinant enzyme
Sequence of Cytochrome P450 2D6 (P10635 whole entry): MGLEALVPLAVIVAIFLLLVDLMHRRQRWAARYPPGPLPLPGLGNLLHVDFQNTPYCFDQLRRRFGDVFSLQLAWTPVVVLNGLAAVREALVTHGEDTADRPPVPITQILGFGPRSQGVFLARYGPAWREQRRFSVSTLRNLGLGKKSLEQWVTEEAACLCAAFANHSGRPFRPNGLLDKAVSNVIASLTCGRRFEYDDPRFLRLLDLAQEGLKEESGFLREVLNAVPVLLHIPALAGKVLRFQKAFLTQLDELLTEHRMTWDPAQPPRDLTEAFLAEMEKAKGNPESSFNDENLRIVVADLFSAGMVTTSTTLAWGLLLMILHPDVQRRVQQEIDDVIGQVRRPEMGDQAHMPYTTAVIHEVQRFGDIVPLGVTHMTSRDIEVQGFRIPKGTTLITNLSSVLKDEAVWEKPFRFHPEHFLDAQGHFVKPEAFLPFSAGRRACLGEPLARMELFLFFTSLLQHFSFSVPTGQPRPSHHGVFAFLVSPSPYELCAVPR

Cytochrome P450 3A = Cytochrome P450 3A (Homo sapiens, UniProt P08684+P20815+Q9HB55+P24462); assay: Time-dependant inhibition of recombinant human CYP3A; type: ADME; settings: recombinant enzyme
Aldehyde oxidase = target: T1, Aldehyde oxidase (Homo sapiens, UniProt Q06278); assay: Drug metabolism assessed as aldehyde oxidase (unknown origin)-mediated metabolite formation; type: ADME
T1 sequence (Q06278 whole entry): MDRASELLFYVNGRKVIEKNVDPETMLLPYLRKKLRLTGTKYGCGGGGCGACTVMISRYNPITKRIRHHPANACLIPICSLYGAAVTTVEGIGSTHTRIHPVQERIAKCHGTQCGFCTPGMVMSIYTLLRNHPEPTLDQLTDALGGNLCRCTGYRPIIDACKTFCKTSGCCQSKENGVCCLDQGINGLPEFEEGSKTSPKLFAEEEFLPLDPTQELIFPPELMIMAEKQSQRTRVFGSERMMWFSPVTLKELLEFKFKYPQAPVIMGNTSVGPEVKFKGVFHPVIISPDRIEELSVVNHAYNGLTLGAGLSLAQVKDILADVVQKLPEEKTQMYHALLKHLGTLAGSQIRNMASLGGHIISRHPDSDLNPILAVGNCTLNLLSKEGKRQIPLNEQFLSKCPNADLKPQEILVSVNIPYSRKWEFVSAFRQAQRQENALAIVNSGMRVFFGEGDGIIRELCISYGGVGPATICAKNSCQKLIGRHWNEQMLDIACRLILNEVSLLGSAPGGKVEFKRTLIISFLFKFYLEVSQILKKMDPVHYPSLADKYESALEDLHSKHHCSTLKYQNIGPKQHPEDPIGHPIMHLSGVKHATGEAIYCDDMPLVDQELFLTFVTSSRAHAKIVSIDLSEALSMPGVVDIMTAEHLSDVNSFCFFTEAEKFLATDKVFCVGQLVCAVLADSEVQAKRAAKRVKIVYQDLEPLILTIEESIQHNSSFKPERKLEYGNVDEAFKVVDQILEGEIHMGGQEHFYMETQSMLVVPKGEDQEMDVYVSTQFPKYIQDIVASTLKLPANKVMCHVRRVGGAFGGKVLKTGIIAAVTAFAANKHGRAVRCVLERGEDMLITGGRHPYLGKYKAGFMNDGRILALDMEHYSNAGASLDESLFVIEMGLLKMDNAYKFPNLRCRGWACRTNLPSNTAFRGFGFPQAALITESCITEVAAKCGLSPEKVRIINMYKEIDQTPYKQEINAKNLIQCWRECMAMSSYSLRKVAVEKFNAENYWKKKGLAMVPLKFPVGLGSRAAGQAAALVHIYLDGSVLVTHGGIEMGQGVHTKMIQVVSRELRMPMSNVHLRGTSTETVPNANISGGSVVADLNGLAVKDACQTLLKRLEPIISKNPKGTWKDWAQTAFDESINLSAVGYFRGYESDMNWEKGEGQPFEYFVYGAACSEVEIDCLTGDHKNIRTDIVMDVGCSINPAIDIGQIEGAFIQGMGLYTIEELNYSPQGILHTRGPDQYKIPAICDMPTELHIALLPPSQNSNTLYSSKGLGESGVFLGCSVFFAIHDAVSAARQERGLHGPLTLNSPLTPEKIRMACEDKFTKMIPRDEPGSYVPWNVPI

[2] = Oral bioavailability in beagle dog at 5 mg/kg administered via gavage by LC-MS/MS analysis; type: ADME, organism-based, Canis lupus familiaris; settings: in vivo
[3] = Plasma clearance in beagle dog at 0.3 mg/kg, iv by LC-MS/MS analysis; type: ADME, organism-based, Canis lupus familiaris
In short: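 Single iv dose to male Wistar-Han rats (1 mg/kg) or dogs (0.3 mg/kg), given as a solution in 20% (w/v) SBECD with HCl. Dose volume 1 mL/kg in rats and 0.4 mL/kg in dogs. Blood taken by carotid artery cannula from 2 min to 24 h into K2EDTA (rat) or K3EDTA (dog) tubes. Plasma analysed by LC-MS/MS with positive electrospray after acetonitrile precipitation with internal standard.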

Compound: Cc1nc(-c2cnn(C)c2-c2ccc(C(F)(F)F)cn2)c2c(N3CCC3)ncnn12 [PF-05180999]
- CLint scaled [1]: 52 mL/min/kg
- Activity (Canis familiaris): Toxic
- Activity (Rattus norvegicus): inactive
- Activity (Mus musculus): 0.51%
- TDI (Cytochrome P450 2C19): Not Active
- TDI (Cytochrome P450 2D6): Not Active
- TDI (Cytochrome P450 3A): Not Active
- Drug metabolism (Aldehyde oxidase): Metabolite_Notdetected
- bioavailability [2]: 57%
- clearance [3]: 12.3 mL/min/kg
